Experimental data published in ChEMBL document CHEMBL3585255, “The Cephalostatins. 24. Isolation, Structure, and Cancer Cell Growth Inhibition of Cephalostatin 20” (2015).

Columns and labels:
Type in all cases: functional
[1] = system: NCI-H460; test: Cytotoxicity against human NCI-H460 cells after 48 hrs by sulforhodamine B assay; details: NCI-H460, 48 h
How it was run: (§1)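 Cells in RPMI1640 with 5% fetal bovine serum were plated in 96-well plates and incubated 24 h before serial dilutions of compound were added. After 48 h exposure, cells were fixed with trichloroacetic acid and stained with sulforhodamine B, and optical density was read on a plate reader. GI50, the concentration giving 50% reduction in net protein increase, was calculated from the OD data.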

[2] = system: DU-145; test: Cytotoxicity against human DU145 cells after 48 hrs by sulforhodamine B assay; details: DU-145, 48 h; how it was run: as §1
[3] = system: MCF7; test: Cytotoxicity against human MCF7 cells after 48 hrs by sulforhodamine B assay; details: MCF7, 48 h; how it was run: as §1
[4] = system: SF-268; test: Cytotoxicity against human SF268 cells after 48 hrs by sulforhodamine B assay; details: SF-268, 48 h; how it was run: as §1
[5] = Cytotoxicity against human KM20L2 cells after 48 hrs by sulforhodamine B assay; details: KM-20L2, 48 h; how it was run: as §1
[6] = Cytotoxicity against human BxPC3 cells after 48 hrs by sulforhodamine B assay; details: BXPC-3, 48 h; how it was run: as §1

| Structure (SMILES) | GI50 [1] [nM] | GI50 [2] [nM] | GI50 [3] [nM] | GI50 [4] [nM] | GI50 [5] [nM] | GI50 [6] [nM] |
| --- | --- | --- | --- | --- | --- | --- |
| C[C@@H]1[C@]2(O[C@H]3C=C4[C@@H]5CC[C@H]6Cc7nc8c(nc7C[C@]6(C)[C@H]5C[C@@H](O)[C@]4(C)[C@]31O)C[C@@H]1CC[C@H]3C4=CC[C@@H]5[C@H](C)[C@@]6(OC[C@]45C(=O)C[C@]3(O)[C@@]1(C)C8)OC(C)(C)C[C@H]6O)O[C@](C)(CO)C[C@H]2O [CEPHALOSTATIN 2] | 0.0056 | 0.11 | 0.022 | 0.12 | 0.006 | 0.022 |
| C[C@@H]1[C@H]2CC=C3[C@H]4CC[C@H]5Cc6nc7c(nc6C[C@]5(C)[C@@]4(O)CC(=O)[C@@]32CO[C@]12OC(C)(C)C[C@H]2O)C[C@@H]1CC[C@H]2C3=C[C@@H]4O[C@]5(O[C@](C)(CO)C[C@H]5O)[C@@H](C)[C@]4(O)[C@@]3(C)[C@H](O)C[C@@H]2[C@@]1(C)C7 [CEPHALOSTATIN 17] | 0.46 | 3.3 | 0.43 | 2.7 | 0.58 | 0.36 |
| C[C@@H]1[C@]2(O[C@H]3C=C4[C@@H]5CC[C@H]6Cc7nc8c(nc7C[C@]6(C)[C@H]5C[C@@H](O)[C@]4(C)[C@]31O)C[C@@H]1CC[C@H]3C4=CC[C@@H]5[C@H](C)[C@@](O)([C@H](O)CC(C)(C)O)OC[C@]45C(=O)C[C@]3(O)[C@@]1(C)C8)O[C@](C)(CO)C[C@H]2O | 6 | 210 | 22 | 36 | 7.2 | 16 |
| CO[C@H]1c2nc3c(nc2C[C@@H]2CC[C@H]4C5=CC[C@@H]6[C@H](C)[C@@]7(OC[C@]56C(=O)C[C@@H]4[C@]21C)OC(C)(C)C[C@H]7O)C[C@@]1(C)[C@@H](CC[C@H]2C4=C[C@@H]5O[C@]6(O[C@](C)(CO)C[C@H]6O)[C@@H](C)[C@]5(O)[C@@]4(C)[C@H](O)C[C@@H]21)C3 [CEPHALOSTATIN 19] | 5.3 | 30 | 7.4 | 78 | 6.1 | 3.9 |
| CO[C@H]1c2nc3c(nc2C[C@@H]2CC[C@H]4C5=C[C@@H]6O[C@]7(O[C@](C)(CO)C[C@H]7O)[C@@H](C)[C@]6(O)[C@@]5(C)[C@H](O)C[C@@H]4[C@]21C)C[C@@]1(C)[C@@H](CC[C@H]2C4=CC[C@@H]5[C@H](C)[C@@]6(OC[C@]45C(=O)C[C@@H]21)OC(C)(C)C[C@H]6O)C3 [CEPHALOSTATIN 18] | 2.8 | 20 | 3.3 | 7.8 | 3.1 | 3.3 |
| C[C@@H]1[C@H]2CC=C3[C@@H]4CC[C@H]5Cc6nc7c(nc6C[C@]5(C)[C@@]4(O)CC(=O)[C@@]32CO[C@]12OC(C)(C)C[C@H]2O)C[C@@H]1CC[C@H]2C3=C[C@@H]4O[C@@]5(CC[C@](C)(O)CO5)[C@@H](C)[C@]4(O)[C@@]3(C)[C@H](O)C[C@@H]2[C@@]1(C)C7 [CEPHALOSTATIN 16] | 0.64 | 12 | 1.1 | 5.2 | 0.6 | 0.44 |
